Reference: ChEMBL document CHEMBL1144737, “Synthesis and antifungal activity of novel sulfoxide derivatives containing trimethoxyphenyl substituted 1,3,4-thiadiazole and 1,3,4-oxadiazole moiety” (Bioorg Med Chem, 2008)
Converted amounts (≈) assume the structure as drawn.

Key:
Fusarium graminearum [1] = assay: Antifungal activity against Gibberella zeae at 50 ug/ml by poison plate technique; assay type: functional
In short: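 Poison-plate (mycelial growth rate) test at a single final concentration in PDA. Fungus was pre-grown 4 days at 27±1 °C, and a 4 mm mycelial plug was placed at the plate centre and incubated 5 days at 27±1 °C. Acetone in sterile water was the untreated control. Triplicate plates were used; inhibition % = (C−T)/(C−0.4)×100 from colony diameters.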

Cytospora [2] = assay: Antifungal activity against Cytospora mandshurica at 50 ug/ml by poison plate technique; assay type: functional
In short: (§1)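 Poison plate method. Compound in PDA at 50 µg/mL final. Fungi precultured on PDA at 27 ± 1 °C for 4 days, then a ~4 mm mycelial disc was placed in the plate centre and incubated at 27 ± 1 °C for 5 days. Acetone in sterile water was the blank and hymexazol the positive control. Three replicates. Colony diameter was measured and I(%) = [(C − T)/(C − 0.4)] × 100.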

Fusarium oxysporum [3] = assay: Antifungal activity against Fusarium oxysporum at 50 ug/ml by poison plate technique; assay type: functional; in short: as §1
Sclerotinia sclerotiorum [4] = assay: Antifungal activity against Sclerotinia sclerotiorum by poison plate technique; assay type: functional, organism-based
In short: (§2)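 Poison-plate assay on PDA against nine plant-pathogenic fungi at 100, 50, 25, 12.5 and 6.25 in the medium. Cultures were grown 4 days at 27±1 °C, and 4 mm mycelial plugs were placed centrally on plates and incubated 5 days at 27±1 °C. Acetone in sterile water was the blank. Inhibition % = (C−T)/(C−0.4)×100 from colony diameters. EC50 was obtained by probit analysis, averaged from at least three separate analyses.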

Botrytis cinerea = assay: Antifungal activity against Botrytis cinerea by poison plate technique; assay type: functional, organism-based; in short: as §2
Phytophthora infestans = assay: Antifungal activity against Phytophthora infestans by poison plate technique; assay type: functional, organism-based; in short: as §2
Sclerotinia sclerotiorum [5] = assay: Change in mycelial soluble protein content in Sclerotinia sclerotiorum after 24 hrs; assay type: functional
In short: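 Soluble protein was measured in extracts of S. sclerotiorum cultured 15 days in shaken Czapek broth at 27 °C, treated at 100 and harvested at 24 h. Dried mycelium was ground in 0.05 mol/L Tris–HCl pH 7.5 and centrifuged; absorbance was read at 595 nm with buffer blank. Three repetitions.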

Fusarium graminearum [6] = assay: Antifungal activity against Gibberella zeae by poison plate technique; assay type: functional, organism-based; in short: as §2
Sclerotinia sclerotiorum [7] = assay: Change in mycelial chitinase activity in Sclerotinia sclerotiorum assessed as N-acetyl-glucosamine level after 24 hrs
In short: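 Mycelial extract came from S. sclerotiorum grown 15 days in shaken Czapek broth at 27 °C, dosed at 100 and harvested at 24 h, in Tris–HCl pH 7.5. Extract was incubated with colloidal chitin 1 h at 37 °C, boiled and centrifuged. Released GlcNAc was read with 0.8 M K2B4O7, boiling, 1% DMAB, 20 min at 36 °C, A544. The blank was boiled before incubation.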

Sclerotinia sclerotiorum [8] = assay: Change in mycelial N-acetyl-glucosamine content in Sclerotinia sclerotiorum after 24 hrs; assay type: functional
In short: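 S. sclerotiorum was grown 15 days in Czapek broth shaken at 140 rpm and 27 °C, then dosed at 100 and sampled at 24 h. Dried mycelium (1.0 g) was ground in 0.05 mol/L Tris–HCl pH 7.5 and centrifuged at 15,000g, 4 °C. Supernatant with K2B4O7 was boiled 3 min, then 1% DMAB was added, 20 min at 36 °C, A544. Three repetitions.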

Cytospora [9] = assay: Antifungal activity against Cytospora mandshurica by poison plate technique; assay type: functional; in short: as §2
Thanatephorus cucumeris = assay: Antifungal activity against Thanatephorus cucumeris by poison plate technique; assay type: functional, organism-based; in short: as §2
Sclerotinia sclerotiorum [10] = assay: Effect on membrane permeability of Sclerotinia sclerotiorum at 100 ug/ml after 240 mins relative to control; assay type: functional, organism-based
In short: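 Washed S. sclerotiorum mycelium (1 g) was placed in tubes with the compound. Conductivity was read over time from 0 to 360 min, then after boiling and cooling. Relative permeability P% = (J1−J0)/(J2−J0)×100.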

[11] = system: Colletotrichum gloeosporioides; assay: Antifungal activity against Colletotrichum gloeosporioides by poison plate technique; assay type: functional, organism-based; in short: as §2
Sclerotinia sclerotiorum [12] = assay: Change in mycelial soluble protein content in Sclerotinia sclerotiorum after 0.5 hr relative to control; assay type: functional
In short: (§3)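 S. sclerotiorum was grown from six 4 mm discs in 90 mL Czapek medium, shaken at 140 rpm and 27 °C for 15 days. Compound was then added at 100 µg/mL. Mycelium was harvested at 0.5–24 h, ground in 0.05 mol/L Tris–HCl pH 7.5 and centrifuged at 15,000g, 4 °C, for 30 min. Three repetitions. Supernatant read-outs: reducing sugar by DNS at 540 nm against glucose; chitosan (D-GlcNAc) by K2B4O7/DMAB at 544 nm; pyruvate by DNPH/NaOH at 520 nm; protein at 595 nm. Tris–HCl blank.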

Sclerotinia sclerotiorum [13] = assay: Effect on sporule germination in Sclerotinia sclerotiorum assessed as germination ratio at 100 ug/ml; assay type: functional
In short: (§4)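 Compound was mixed into PDA at 0, 20, 40, 60, 80 and 100 µg/mL, and 0.5 mL spore suspension was spread per plate. Plates were incubated at 27 °C and checked every 2 h after 24 h. Germination was scored when control germination exceeded 90%, in three fields per dish, with three replicates. GR% = 100 × G/S.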

Sclerotinia sclerotiorum [14] = assay: Change in mycelial reducing sugar level in Sclerotinia sclerotiorum after 24 hrs; assay type: functional; in short: as §3
Sclerotinia sclerotiorum [15] = assay: Change in mycelial chitosan content in Sclerotinia sclerotiorum after 6 hrs; assay type: functional; in short: as §3
Sclerotinia sclerotiorum [16] = assay: Change in mycelial reducing sugar level in Sclerotinia sclerotiorum upto 3 hrs relative to control; assay type: functional; set-up: scale not given: the % may be the effect or the level left; in short: as §3
Sclerotinia sclerotiorum [17] = assay: Change in mycelial pyruvate content in Sclerotinia sclerotiorum after 24 hrs; assay type: functional; in short: as §3
Rhizoctonia solani = assay: Antifungal activity against Rhizoctonia solani by poison plate technique; assay type: functional, organism-based
In short: (§5)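 Poison plate mycelial growth assay on PDA at 100, 50, 25, 12.5 and 6.25 µg/mL. Mycelial discs were grown at 27 ± 1 °C for 5 days and radial colony growth was measured. EC50 was estimated by probit analysis and averaged from at least three separate analyses.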

Sclerotinia sclerotiorum [18] = assay: Change in mycelial reducing sugar level in Sclerotinia sclerotiorum after 24 hrs relative to hymexazol; assay type: functional; set-up: scale not given: the % may be the effect or the level left; in short: as §3
Sclerotinia sclerotiorum [19] = assay: Effect on sporule germination in Sclerotinia sclerotiorum assessed as germination ratio at 80 ug/ml; assay type: functional; in short: as §4
Fusarium oxysporum [20] = assay: Antifungal activity against Fusarium oxysporum by poison plate technique; assay type: functional, organism-based; in short: as §5

COc1cc(-c2nnc([S+]([O-])Cc3ccccc3Cl)o2)cc(OC)c1OC (stereo not given)
inhibition at 50 µg/mL (Fusarium graminearum [1]): 7.79% | inhibition at 50 µg/mL (Cytospora [2]): -0.33% | inhibition at 50 µg/mL (Fusarium oxysporum [3]): 7.04%

CCOCC[S+]([O-])c1nnc(-c2cc(OC)c(OC)c(OC)c2)s1 (stereo not given)
inhibition at 50 µg/mL (Fusarium graminearum [1]): 16.8% | inhibition at 50 µg/mL (Cytospora [2]): 16.1% | inhibition at 50 µg/mL (Fusarium oxysporum [3]): 8.14%

COc1cccc(C[S+]([O-])c2nnc(-c3cc(OC)c(OC)c(OC)c3)s2)c1 (stereo not given)
inhibition at 50 µg/mL (Fusarium graminearum [1]): 8.29% | inhibition at 50 µg/mL (Cytospora [2]): 11% | inhibition at 50 µg/mL (Fusarium oxysporum [3]): 8.65%

Cc1cc(O)no1 [HYMEXAZOL]
EC50 (Sclerotinia sclerotiorum [4]): 4.63 µg/mL (≈ 46.7 µM) | EC50 (Botrytis cinerea): 5.12 µg/mL (≈ 51.7 µM) | EC50 (Phytophthora infestans): 25.1 µg/mL (≈ 253 µM) | Activity (Sclerotinia sclerotiorum [5]): 0.91 mg/mL | EC50 (Fusarium graminearum [6]): 26.4 µg/mL (≈ 266 µM) | inhibition at 50 µg/mL (Fusarium graminearum [1]): 53.7% | Activity (Sclerotinia sclerotiorum [7]): 0.124 mg/mL | Activity (Sclerotinia sclerotiorum [8]): 0.13 mg/mL | EC50 (Cytospora [9]): 21.4 µg/mL (≈ 216 µM) | inhibition at 50 µg/mL (Cytospora [2]): 52% | inhibition at 50 µg/mL (Fusarium oxysporum [3]): 52.1% | EC50 (Thanatephorus cucumeris): 40.4 µg/mL (≈ 408 µM) | permeability (Sclerotinia sclerotiorum [10]): 24.6% | EC50 [11]: 15.8 µg/mL (≈ 159 µM)

COc1cc(-c2nnc([S+]([O-])Cc3ccc(F)cc3)s2)cc(OC)c1OC (stereo not given)
inhibition at 50 µg/mL (Fusarium graminearum [1]): 6.4% | inhibition at 50 µg/mL (Cytospora [2]): 3.83% | inhibition at 50 µg/mL (Fusarium oxysporum [3]): 2.54%

COc1cc(-c2nnc([S+]([O-])Cc3ccc(Cl)nc3)o2)cc(OC)c1OC (stereo not given)
inhibition at 50 µg/mL (Fusarium graminearum [1]): 31.9% | inhibition at 50 µg/mL (Cytospora [2]): 11.9% | inhibition at 50 µg/mL (Fusarium oxysporum [3]): 14.9%

COc1cc(-c2nnc([S+]([O-])Cc3ccccc3)s2)cc(OC)c1OC (stereo not given)
inhibition at 50 µg/mL (Fusarium graminearum [1]): 26.9% | inhibition at 50 µg/mL (Cytospora [2]): 16% | inhibition at 50 µg/mL (Fusarium oxysporum [3]): 15.5%

COc1cc(-c2nnc([S+]([O-])Cc3ccccc3)o2)cc(OC)c1OC (stereo not given)
EC50 (Sclerotinia sclerotiorum [4]): 19.9 µg/mL (≈ 53.2 µM) | EC50 (Botrytis cinerea): 21.6 µg/mL (≈ 57.8 µM) | Activity (Sclerotinia sclerotiorum [12]): 43% | Activity (Sclerotinia sclerotiorum [13]): 5.4% | EC50 (Phytophthora infestans): 33.1 µg/mL (≈ 88.4 µM) | Activity (Sclerotinia sclerotiorum [5]): 0.69 mg/mL | Activity (Sclerotinia sclerotiorum [14]): 0.37 mg/mL | EC50 (Fusarium graminearum [6]): 28.8 µg/mL (≈ 77 µM) | inhibition at 50 µg/mL (Fusarium graminearum [1]): 53.3% | Activity (Sclerotinia sclerotiorum [15]): 0.12 mg/mL | Activity (Sclerotinia sclerotiorum [7]): 0.125 mg/mL | Activity (Sclerotinia sclerotiorum [16]): 13.3% | Activity (Sclerotinia sclerotiorum [17]): 0.19 mg/mL | Activity (Sclerotinia sclerotiorum [8]): 0.12 mg/mL | EC50 (Cytospora [9]): 64 µg/mL (≈ 171 µM) | inhibition at 50 µg/mL (Cytospora [2]): 56.1% | inhibition at 50 µg/mL (Fusarium oxysporum [3]): 52.3% | EC50 (Thanatephorus cucumeris): 23.4 µg/mL (≈ 62.6 µM) | EC50 (Rhizoctonia solani): 44.7 µg/mL (≈ 119 µM) | Activity (Sclerotinia sclerotiorum [18]): 8.8% | Activity (Sclerotinia sclerotiorum [19]): 12.6% | permeability (Sclerotinia sclerotiorum [10]): 26.7% | EC50 (Fusarium oxysporum [20]): 58.5 µg/mL (≈ 156 µM) | EC50 [11]: 39.4 µg/mL (≈ 105 µM)

COc1cc(-c2nnc([S+]([O-])Cc3ccccc3F)o2)cc(OC)c1OC (stereo not given)
inhibition at 50 µg/mL (Fusarium graminearum [1]): 11.3% | inhibition at 50 µg/mL (Cytospora [2]): 2.82% | inhibition at 50 µg/mL (Fusarium oxysporum [3]): 4.4%

COc1cc(-c2nnc([S+]([O-])Cc3cccc([N+](=O)[O-])c3)s2)cc(OC)c1OC (stereo not given)
inhibition at 50 µg/mL (Fusarium graminearum [1]): 5.45% | inhibition at 50 µg/mL (Cytospora [2]): 6.63% | inhibition at 50 µg/mL (Fusarium oxysporum [3]): 3.31%

COc1ccccc1C[S+]([O-])c1nnc(-c2cc(OC)c(OC)c(OC)c2)o1 (stereo not given)
inhibition at 50 µg/mL (Fusarium graminearum [1]): 29.9% | inhibition at 50 µg/mL (Cytospora [2]): 18.2% | inhibition at 50 µg/mL (Fusarium oxysporum [3]): 32.3%

COc1cc(-c2nnc([S+]([O-])Cc3cccc(F)c3)s2)cc(OC)c1OC (stereo not given)
inhibition at 50 µg/mL (Fusarium graminearum [1]): 14.9% | inhibition at 50 µg/mL (Cytospora [2]): 12% | inhibition at 50 µg/mL (Fusarium oxysporum [3]): 11.7%

COc1cccc(C[S+]([O-])c2nnc(-c3cc(OC)c(OC)c(OC)c3)o2)c1 (stereo not given)
inhibition at 50 µg/mL (Fusarium graminearum [1]): 37.7% | inhibition at 50 µg/mL (Cytospora [2]): 25.7% | inhibition at 50 µg/mL (Fusarium oxysporum [3]): 30.5%

CCOC(=O)C[S+]([O-])c1nnc(-c2cc(OC)c(OC)c(OC)c2)o1 (stereo not given)
inhibition at 50 µg/mL (Fusarium graminearum [1]): 18.1% | inhibition at 50 µg/mL (Cytospora [2]): 6.9% | inhibition at 50 µg/mL (Fusarium oxysporum [3]): 1.47%

COc1cc(-c2nnc([S+]([O-])Cc3cccc(F)c3)o2)cc(OC)c1OC (stereo not given)
inhibition at 50 µg/mL (Fusarium graminearum [1]): 7.29% | inhibition at 50 µg/mL (Cytospora [2]): -0.31% | inhibition at 50 µg/mL (Fusarium oxysporum [3]): -0.88%

CCOC(=O)C[S+]([O-])c1nnc(-c2cc(OC)c(OC)c(OC)c2)s1 (stereo not given)
inhibition at 50 µg/mL (Fusarium graminearum [1]): 34.8% | inhibition at 50 µg/mL (Cytospora [2]): 8.42% | inhibition at 50 µg/mL (Fusarium oxysporum [3]): 4.58%
